Screening data (PubChem BioAssay)
A selection: hits, their analogues and other compounds. The true share with any hit is near 2.5%.
DNMT1 inh: DNMT1 (human) enzyme inhibition; 360,000 compounds, 0.83% hits; DNMT1 molecular beacon, Hinp1I cleavage, fluorescence; inhibition (reported as % activation of signal), % at 10 µM; P26358; AID 588458; in the data active = inhibition above about 50%
UHRF1 MBD2 ctr: blocks human UHRF1 binding to methylated DNA; Q96T88; UHRF1 binding to methylated oligo, TR-FRET; inhibition, % at 4.4 µM; 370,000 compounds, 0.75% hits; AID 687016; in the data active = inhibition above about 21%;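 also: UHRF1 SRA domain binding a hemimethylated CpG hairpin DNA probe; 0% = median of test compound wells and 100% = reference inhibitor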
DSG3 Ab inh: inhibitors of pemphigus antibody binding to human desmoglein-3. AID 588358. 310,000 compounds, 0.48% hits. DSG3-coupled beads, scFv-anti-DSG3-GFP binding, flow cytometry; hits give low values. binding (percent of control), % at 10 µM. P32926;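 active = binding more than 3 SD below its plate's average and above zero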;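 also: hits lower antibody fragment binding to DSG3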
NS3 helicase inh: HCV NS3 helicase inhibition. NS3 helicase DNA unwinding, Cy5 molecular beacon fluorescence. inhibition, % at 10.9 µM. 290,000 compounds, 0.56% hits. AID 1800;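 active = inhibition above the mean of all tested compounds plus 3 SD, set per campaign, cut at about 35% in these data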;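 also: 0% = DMSO wells and 100% = thioflavine S control wells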
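System: HCV NS3 helicase fragment; control set: DMSO and thioflavine S; technique: Cy5 fluorescence at 0 and 60 min, beacon hairpin quenching; reagent: beacon DNA duplex substrate plus ATP; replicates: singlicate; schedule: 1 h reaction at 25 °C, ATP-initiated; medium: MOPS buffer pH 6.5 with MgCl2, DTT, Tween20, BSA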
MBD2 DNA inh: blocks human MBD2 binding to methylated DNA; Q9UBB5; inhibition, % at 4.4 µM; 370,000 compounds, 0.31% hits; TR-FRET, MBD2 binding to methylated oligonucleotide; in the data active = inhibition above about 13%
Target sequence (Q9UBB5 whole entry, looked up): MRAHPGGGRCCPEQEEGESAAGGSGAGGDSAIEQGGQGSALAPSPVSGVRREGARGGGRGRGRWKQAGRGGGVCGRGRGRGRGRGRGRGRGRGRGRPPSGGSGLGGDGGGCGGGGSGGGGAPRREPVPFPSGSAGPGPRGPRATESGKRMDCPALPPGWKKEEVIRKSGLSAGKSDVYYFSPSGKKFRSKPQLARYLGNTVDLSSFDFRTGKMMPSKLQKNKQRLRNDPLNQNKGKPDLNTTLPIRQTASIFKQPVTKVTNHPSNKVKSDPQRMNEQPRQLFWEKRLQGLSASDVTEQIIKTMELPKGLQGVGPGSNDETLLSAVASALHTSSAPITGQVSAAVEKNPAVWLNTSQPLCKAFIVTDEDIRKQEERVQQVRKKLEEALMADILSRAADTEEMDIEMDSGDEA
SUMO1 PPI mod: SUMO1-SIM interaction modulation; P63165; SUMO1 binding to a labelled peptide, TR-FRET, 1 h; inhibition, % at 20 µM; 360,000 compounds, 0.33% hits; AID 602429; in the data active = inhibition above about 37%
Target sequence (P63165 whole entry, looked up): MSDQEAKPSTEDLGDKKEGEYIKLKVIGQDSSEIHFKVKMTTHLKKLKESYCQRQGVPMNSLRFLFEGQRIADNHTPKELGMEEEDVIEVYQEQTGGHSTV
DNMT1 confirm: DNMT1 inhibition confirmation, single concentration | shares compounds with DNMT1 inh | DNMT1 molecular beacon HinP1I cleavage, fluorescence | inhibition, % at 10 µM | 2,300 compounds, 8% hits | AID 602385;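 active = average inhibition of at least 30% in the single-concentration confirmation test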
DNMT1 interf: shows spectral interference in the DNMT1 beacon assay; shares compounds with DNMT1 inh; DNMT1 molecular beacon spectral interference counterscreen, fluorescence 485/520; activation (fluorescence interference), % at 10 µM; 2,300 compounds, 1% hits; AID 602387;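 active = activation of at least 30% at 10 µM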;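 also: DNMT1 catalytic domain with a HinP1I cleavage step and a FAM/dabcyl DNA beacon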
* marks the source's active call; other numbers are inactive results.

Results for Nn1c(SCC(=O)NC(=O)NCc2ccccc2)nnc1C1CC1 ?
DNMT1 inh: -2.4; UHRF1 MBD2 ctr: 2.2; DSG3 Ab inh: 107.0; NS3 helicase inh: -0.2; MBD2 DNA inh: -5.2; SUMO1 PPI mod: 2.4

What do the screens show for `Cc1cc(C)n2nc(C(=O)N/N=C/c3c4ccccc4cc4ccccc34)nc2n1`?
DNMT1 inh: 92.0*; UHRF1 MBD2 ctr: -5.7; DSG3 Ab inh: 102.4; NS3 helicase inh: -6.8; MBD2 DNA inh: 3.4; SUMO1 PPI mod: 14.9; DNMT1 confirm: -0.9; DNMT1 interf: 1.2

Results for O=S(=O)(c1cc(C(F)(F)F)ccc1Cl)N1CCN(c2ccccn2)CC1 ?
DNMT1 inh: 3.4; UHRF1 MBD2 ctr: 0.3; DSG3 Ab inh: 90.9; NS3 helicase inh: 3.0; MBD2 DNA inh: 0.1; SUMO1 PPI mod: -2.3

What do the screens show for `CC(C)NC(=O)C1(C)CSCC(=O)N1CCOc1ccccc1` (stereo not drawn)?
UHRF1 MBD2 ctr: -0.6; MBD2 DNA inh: 0.6; SUMO1 PPI mod: -2.5

What do the screens show for `Cc1ccc(-n2cc3c(-c4cccc(Br)c4)nnc(C)c3n2)cc1`?
DNMT1 inh: 64.3*; UHRF1 MBD2 ctr: 6.5; DSG3 Ab inh: 100.2; NS3 helicase inh: 1.7; MBD2 DNA inh: -0.9; SUMO1 PPI mod: 1.1; DNMT1 confirm: 15.8; DNMT1 interf: -0.4

What do the screens show for `O=C(O)c1cc(-c2ccc(/C=C3\NC(=O)N(c4ccc(Cl)cc4)C3=O)o2)ccc1Cl`?
DNMT1 inh: 98.8*; UHRF1 MBD2 ctr: 62.4*; DSG3 Ab inh: 107.2; NS3 helicase inh: 18.5; MBD2 DNA inh: 7.7; SUMO1 PPI mod: 28.6; DNMT1 confirm: 20.8; DNMT1 interf: -1.5

What do the screens show for `Cc1cccc(N2NC(=O)/C(=C/c3ccc(-c4ccc(Cl)c(C(=O)O)c4)o3)C2=O)c1`?
DNMT1 inh: 83.7*; UHRF1 MBD2 ctr: 31.4*; DSG3 Ab inh: 97.3; NS3 helicase inh: 29.5; MBD2 DNA inh: 6.0; SUMO1 PPI mod: 29.8; DNMT1 confirm: 12.0; DNMT1 interf: 0.3

Results for COc1ccccc1CCNC(=O)c1cc(-c2ccncc2)nc2ccc(Br)cc12 ?
DNMT1 inh: 50.2*; UHRF1 MBD2 ctr: -2.0; DSG3 Ab inh: 101.5; NS3 helicase inh: -15.9; MBD2 DNA inh: -2.4; SUMO1 PPI mod: -9.8; DNMT1 confirm: 1.2; DNMT1 interf: -1.0

Results for O=C(NCCO)c1ccc2nc(-c3ccco3)c(-c3ccco3)nc2c1 ?
DNMT1 inh: 58.4*; UHRF1 MBD2 ctr: 41.8*; DSG3 Ab inh: 73.5; NS3 helicase inh: 12.9; MBD2 DNA inh: 9.4; SUMO1 PPI mod: 43.5*; DNMT1 confirm: 3.4; DNMT1 interf: 2.4

What do the screens show for `C/C(=N/NS(=O)(=O)c1ccc(C)c(C)c1)c1ccncc1`?
DNMT1 inh: -0.2; UHRF1 MBD2 ctr: -1.8; DSG3 Ab inh: 118.0; NS3 helicase inh: 10.3; MBD2 DNA inh: 2.5; SUMO1 PPI mod: -7.5

What do the screens show for `COc1ccc(N2CCN(CC(=O)NC(=O)NC(C)(C)C)CC2)cc1`?
DNMT1 inh: -0.2; UHRF1 MBD2 ctr: 3.5; DSG3 Ab inh: 98.8; NS3 helicase inh: -1.9; MBD2 DNA inh: 4.5; SUMO1 PPI mod: 5.6

What do the screens show for `O=C(c1cccc([N+](=O)[O-])c1)c1ccc2[nH]c(=O)[nH]c2c1`?
DNMT1 inh: -6.2; UHRF1 MBD2 ctr: 2.9; DSG3 Ab inh: 110.0; NS3 helicase inh: 4.3; MBD2 DNA inh: -2.3; SUMO1 PPI mod: 34.2

Results for CCOC1CCCc2oc(-c3ccc(OC)cc3)c(C#CCCO)c21 (stereo not drawn) ?
UHRF1 MBD2 ctr: 2.2; MBD2 DNA inh: -0.8; SUMO1 PPI mod: -3.6

Results for NC(=O)CC(NC(=O)Cc1ccc(Cl)cc1)c1ccc(N2CCC(Cc3ccccc3)CC2)c([N+](=O)[O-])c1 (stereo not drawn) ?
DNMT1 inh: 71.2*; UHRF1 MBD2 ctr: 1.6; DSG3 Ab inh: 96.7; NS3 helicase inh: 25.8; MBD2 DNA inh: 4.4; SUMO1 PPI mod: -4.5; DNMT1 confirm: 1.3; DNMT1 interf: 2.2
